Test results as given in ChEMBL document CHEMBL3124818, “Synthesis and antimicrobial evaluation of amide derivatives of benzodifuran-2-carboxylic acid” (2014).
≈ marks a conversion by molar mass, not a printed value.

How the values were obtained:
Format in all cases: functional
Pseudomonas aeruginosa = assay: Antibacterial activity against Pseudomonas aeruginosa by broth dilution method
In short: (§1)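 Broth dilution screen. Compounds tested at 40 μg to 600 μg. MIC was read as the lowest concentration preventing visible growth. Solvent controls were included. Ciprofloxacin (antibacterial) and fluconazole (antifungal) were run under similar conditions as reference drugs.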

Staphylococcus aureus = assay: Antibacterial activity against Staphylococcus aureus by broth dilution method; in short: as §1
Candida albicans = assay: Antifungal activity against Candida albicans by broth dilution method; in short: as §1
Bacillus subtilis = assay: Antibacterial activity against Bacillus subtilis by broth dilution method; in short: as §1
Escherichia coli = assay: Antibacterial activity against Escherichia coli by broth dilution method; in short: as §1

Row | Compound | MIC (Pseudomonas aeruginosa) [µg/mL] | MIC (Staphylococcus aureus) [µg/mL] | MIC (Candida albicans) [µg/mL] | MIC (Bacillus subtilis) [µg/mL] | MIC (Escherichia coli) [µg/mL]
1 | Cc1ccc(NC(=O)c2oc3cc4occ(C)c4cc3c2C)cc1 | ≥ 600 | 200 (≈ 626 µM) | ≥ 600 | 200 (≈ 626 µM) | ≥ 600
2 | Cc1coc2cc3oc(C(=O)Nc4ccc(C(=O)O)cc4)c(C)c3cc12 | 600 (≈ 1720 µM) | 600 (≈ 1720 µM) | 600 (≈ 1720 µM) | 160 (≈ 458 µM) | 400 (≈ 1150 µM)
3 | COc1ccc(NC(=O)c2oc3cc4occ(C)c4cc3c2C)cc1 | ≥ 600 | 160 (≈ 477 µM) | ≥ 600 | 400 (≈ 1190 µM) | ≥ 600
4 | Cc1coc2cc3oc(C(=O)Nc4ccc(O)cc4)c(C)c3cc12 | ≥ 600 | 600 (≈ 1870 µM) | ≥ 600 | 200 (≈ 622 µM) | 600 (≈ 1870 µM)
5 | Cc1coc2cc3oc(C(=O)Nc4ccc(Cl)cc4)c(C)c3cc12 | ≥ 600 | 400 (≈ 1180 µM) | ≥ 600 | 200 (≈ 589 µM) | 200 (≈ 589 µM)
6 | Cc1coc2cc3oc(C(=O)Nc4ccccc4)c(C)c3cc12 | 600 (≈ 1970 µM) | 600 (≈ 1970 µM) | 600 (≈ 1970 µM) | 400 (≈ 1310 µM) | 600 (≈ 1970 µM)
7 | Cc1coc2cc3oc(C(=O)N4CCOCC4)c(C)c3cc12 | ≥ 600 | 400 (≈ 1340 µM) | ≥ 600 | 200 (≈ 668 µM) | 600 (≈ 2000 µM)
8 | Cc1coc2cc3oc(C(=O)N4CCCC4)c(C)c3cc12 | ≥ 600 | 160 (≈ 565 µM) | 600 (≈ 2120 µM) | 400 (≈ 1410 µM) | 400 (≈ 1410 µM)
9 | Cc1coc2cc3oc(C(=O)N4CCCCC4)c(C)c3cc12 | ≥ 600 | 400 (≈ 1350 µM) | ≥ 600 | 200 (≈ 673 µM) | 600 (≈ 2020 µM)
10 | CCN(CC)C(=O)c1oc2cc3occ(C)c3cc2c1C | 600 (≈ 2100 µM) | 160 (≈ 561 µM) | 600 (≈ 2100 µM) | 400 (≈ 1400 µM) | 400 (≈ 1400 µM)
11 | Cc1coc2cc3oc(C(=O)N4CCc5ccccc5C4)c(C)c3cc12 | ≥ 600 | 400 (≈ 1160 µM) | 600 (≈ 1740 µM) | 160 (≈ 463 µM) | ≥ 600
12 | O=C(O)c1cn(C2CC2)c2cc(N3CCNCC3)c(F)cc2c1=O [CIPROFLOXACIN] | 7.5 (≈ 22.6 µM) | 5 (≈ 15.1 µM) | – | 2 (≈ 6.04 µM) | 15 (≈ 45.3 µM)
13 | OC(Cn1cncn1)(Cn1cncn1)c1ccc(F)cc1F [FLUCONAZOLE] | – | – | 5 (≈ 16.3 µM) | – | –
